Laboratory results: ChEMBL document CHEMBL4837234, “"Clicking" fragment leads to novel dual-binding cholinesterase inhibitors” (Bioorg Med Chem, 2021)
Active and inactive are the calls of the source. No cut-off for these calls is given here.

How the values were obtained:
Cholinesterase [1] = target: T1, Cholinesterase (Homo sapiens, UniProt P06276); test: Inhibition of human serum BuChe using butyrylthiocholine iodide as substrate incubated for 25 mins by DTNB reagent based Ellman's method; format: cell-free
Summary of the method: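 Compound (Tween 80/EtOH stock, final dilutions in pH 8.0 phosphate buffer) preincubated with enzyme 30 min at room temperature, then substrate 0.5 mM plus DTNB, 25 min, 37 °C; yellow anion read spectrophotometrically. Triplicate, three occasions; IC50 from % activity vs log concentration.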

Acetylcholinesterase [2] = target: T2, Acetylcholinesterase (Homo sapiens, UniProt P22303); test: Inhibition of human erythrocyte AChE using acetylthiocholine iodide as substrate incubated for 25 mins by DTNB reagent based Ellman's method; format: tissue-based
Acetylcholinesterase [3] = target: T2, Acetylcholinesterase; test: Mixed type inhibition of human erythrocyte AChE assessed as increase in Km at 3.3 to 9.9 nM using varying level of acetylthiocholine iodide as substrate by Lineweaver-Burk plot analysis; format: tissue-based; conditions: dose 3.3-9.9 nM
Summary of the method: (§1)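 hAChE from human erythrocytes, washed in saline and lysed in 0.1 M Na₃PO₄ pH 7.4 with 0.5% Triton-X, then diluted. Ellman set-up (30 min room-temperature preincubation, then 37 °C with DTNB 1.2 mM) using substrate 0.25, 0.5, 1 and 2 mM and inhibitor 3.3 and 9.9 nM. Vmax and Km by nonlinear regression of substrate–velocity curves; Lineweaver–Burk by linear regression.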

Cholinesterase [4] = target: T1, Cholinesterase; test: Mixed type inhibition of human serum BuChe assessed as decrease in Vmax at 89 to 267 nM using varying level of butyrylthiocholine iodide as substrate by Lineweaver-Burk plot analysis; format: cell-free; conditions: dose 89-267 nM
Summary of the method: (§2)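 hBChE from human plasma diluted 1:125 in 0.1 M Na₃PO₄ pH 7.4. Ellman set-up (30 min room-temperature preincubation, then 37 °C with DTNB 1.2 mM) with substrate 0.25, 0.5, 1 and 2 mM and inhibitor 89 and 267 nM. Vmax and Km from nonlinear regression of substrate–velocity curves; Lineweaver–Burk plots by linear regression.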

Acetylcholinesterase [5] = target: T2, Acetylcholinesterase; test: Mixed type inhibition of human erythrocyte AChE assessed as decrease in Vmax at 3.3 to 9.9 nM using varying level of acetylthiocholine iodide as substrate by Lineweaver-Burk plot analysis; format: tissue-based; conditions: dose 3.3-9.9 nM; summary of the method: as §1
Cholinesterase [6] = target: T1, Cholinesterase; test: Mixed type inhibition of human serum BuChe assessed as increase in Km at 89 to 267 nM using varying level of butyrylthiocholine iodide as substrate by Lineweaver-Burk plot analysis; format: cell-free; conditions: dose 89-267 nM; summary of the method: as §2

T2 sequence (P22303 whole entry): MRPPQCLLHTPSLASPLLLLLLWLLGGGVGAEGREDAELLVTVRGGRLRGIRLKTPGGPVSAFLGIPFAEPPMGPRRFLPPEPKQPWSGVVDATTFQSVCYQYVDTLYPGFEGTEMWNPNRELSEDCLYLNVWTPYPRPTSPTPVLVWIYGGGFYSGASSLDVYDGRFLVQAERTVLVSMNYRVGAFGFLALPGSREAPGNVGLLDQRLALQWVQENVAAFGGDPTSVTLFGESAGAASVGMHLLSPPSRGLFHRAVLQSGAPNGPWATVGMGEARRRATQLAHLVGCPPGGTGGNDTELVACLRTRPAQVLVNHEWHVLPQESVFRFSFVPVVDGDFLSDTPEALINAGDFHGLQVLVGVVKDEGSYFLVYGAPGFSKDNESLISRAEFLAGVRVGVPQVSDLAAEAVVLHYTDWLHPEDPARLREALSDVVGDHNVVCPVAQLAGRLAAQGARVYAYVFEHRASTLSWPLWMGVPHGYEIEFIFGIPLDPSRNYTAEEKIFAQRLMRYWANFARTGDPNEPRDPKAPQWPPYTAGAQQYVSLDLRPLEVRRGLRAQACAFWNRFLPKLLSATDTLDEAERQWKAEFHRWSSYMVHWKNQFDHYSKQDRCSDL
T1 sequence (P06276 whole entry): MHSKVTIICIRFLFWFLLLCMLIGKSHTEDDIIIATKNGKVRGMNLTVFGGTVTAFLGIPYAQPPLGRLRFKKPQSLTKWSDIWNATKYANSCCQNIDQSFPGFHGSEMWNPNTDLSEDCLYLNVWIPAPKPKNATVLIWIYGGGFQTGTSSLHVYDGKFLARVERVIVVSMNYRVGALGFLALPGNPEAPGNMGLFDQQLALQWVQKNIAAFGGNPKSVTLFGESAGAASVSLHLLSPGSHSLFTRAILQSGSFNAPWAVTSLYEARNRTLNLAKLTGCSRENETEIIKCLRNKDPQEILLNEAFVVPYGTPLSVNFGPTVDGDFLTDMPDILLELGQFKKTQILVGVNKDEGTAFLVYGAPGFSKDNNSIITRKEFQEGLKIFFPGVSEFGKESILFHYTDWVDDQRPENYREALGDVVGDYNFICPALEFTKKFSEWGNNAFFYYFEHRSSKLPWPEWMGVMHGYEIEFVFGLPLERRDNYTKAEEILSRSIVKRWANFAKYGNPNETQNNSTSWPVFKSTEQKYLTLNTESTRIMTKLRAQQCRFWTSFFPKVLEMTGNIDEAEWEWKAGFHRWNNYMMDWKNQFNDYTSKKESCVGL

How did the IC50 (Cholinesterase [1]) turn out when `COc1ccc2[nH]cc(CCNC(=O)Cn3cc(CN4CCc5cc(OC)c(OC)cc5C4CCCN4C(=O)c5ccccc5C4=O)nn3)c2c1` (stereo unspecified) was run?
The IC50 was 26200 nM.

And the IC50 (Acetylcholinesterase [2])?
Its IC50 is 39900 nM.

With `COc1ccc2[nH]cc(CCNC(=O)Cn3cc(CCCCN4CC[C@@]56C=C[C@H](O)C[C@@H]5Oc5c(OC)ccc(c56)C4)nn3)c2c1` as the molecule, how does the IC50 (Cholinesterase [1]) read?
The IC50 was 554 nM.

What about the IC50 (Acetylcholinesterase [2]) of the same molecule?
Its IC50 is 23 nM.

With `COc1ccc2[nH]cc(CCNC(=O)CCCCn3cc(CN4CC[C@@]56C=C[C@H](O)C[C@@H]5Oc5c(OC)ccc(c56)C4)nn3)c2c1` as the molecule, how does the IC50 (Cholinesterase [1]) read?
The IC50 was 2020 nM.

What about the IC50 (Acetylcholinesterase [2]) of the same molecule?
The IC50 was 1000 nM.

Which results are given for `COc1ccc2[nH]cc(CCNC(=O)CCCCn3cc(CCCCN4CC[C@@]56C=C[C@H](O)C[C@@H]5Oc5c(OC)ccc(c56)C4)nn3)c2c1`?
IC50 (Cholinesterase [1]): 963 nM; IC50 (Acetylcholinesterase [2]): 18 nM

Which IC50 (Cholinesterase [1]) does the source give for `COc1ccc2[nH]c(CCNC(=O)CCCn3cc(CCCCN4CCc5cc(OC)c(OC)cc5C4CCCN4C(=O)c5ccccc5C4=O)nn3)cc2c1` (stereo unspecified) here?
The IC50 was 4600 nM.

And the IC50 (Acetylcholinesterase [2])?
The IC50 was 159000 nM.

How did the IC50 (Cholinesterase [1]) turn out when `COc1ccc2[nH]cc(CCNC(=O)Cn3cc(CCCCN(C)CCCC4c5cc(OC)c(OC)cc5CCN4C)nn3)c2c1` (stereo unspecified) was run?
The IC50 was 1600 nM.

What about the IC50 (Acetylcholinesterase [2]) of the same molecule?
The IC50 was 2200 nM.

`COc1ccc2[nH]cc(CCNC(=O)Cn3cc(CN4CC[C@@]56C=C[C@H](O)C[C@@H]5Oc5c(OC)ccc(c56)C4)nn3)c2c1` was tested. Which IC50 (Cholinesterase [1]) did it give?
The IC50 was 8840 nM.

And the IC50 (Acetylcholinesterase [2])?
Its IC50 is 5410 nM.

For `COc1ccc2c3c1O[C@H]1C[C@@H](O)C=C[C@@]31CCN(CCCCc1cn(CCCC(=O)NCCc3c[nH]c4ccccc34)nn1)C2`, which inhibition (Acetylcholinesterase [3]) is on record?
Its inhibition is “Active”.

And the inhibition (Cholinesterase [4])?
Its inhibition is “Active”.

And the IC50 (Cholinesterase [1])?
Its IC50 is 209 nM.

And the IC50 (Acetylcholinesterase [2])?
Its IC50 is 120 nM.

What about the inhibition (Acetylcholinesterase [5]) of the same molecule?
Its inhibition is “Active”.

What about the inhibition (Cholinesterase [6]) of the same molecule?
Its inhibition is “Active”.

With `COc1ccc2[nH]c(CCNC(=O)Cn3cc(CCCCN4CCc5cc(OC)c(OC)cc5C4CCCN4C(=O)c5ccccc5C4=O)nn3)cc2c1` (stereo unspecified) as the molecule, how does the IC50 (Cholinesterase [1]) read?
The IC50 was 57200 nM.

And the IC50 (Acetylcholinesterase [2])?
The IC50 was 174000 nM.

Which IC50 (Cholinesterase [1]) does the source give for `COc1ccc2c3c1O[C@H]1C[C@@H](O)C=C[C@@]31CCN(CCCCc1cn(CCCCC(=O)NCCc3c[nH]c4ccccc34)nn1)C2` here?
Its IC50 is 1290 nM.

And the IC50 (Acetylcholinesterase [2])?
The IC50 was 31 nM.

Which IC50 (Cholinesterase [1]) does the source give for `COc1ccc2c3c1O[C@H]1C[C@@H](O)C=C[C@@]31CCN(CCCCc1cn(CC(=O)NCCc3c[nH]c4ccccc34)nn1)C2` here?
Its IC50 is 907 nM.

And the IC50 (Acetylcholinesterase [2])?
The IC50 was 138 nM.
